Measured values taken from ChEMBL document CHEMBL1255202, “Polyamine conjugation of curcumin analogues toward the discovery of mitochondria-directed neuroprotective agents” (J Med Chem, 2010).
The source made the active and inactive calls. The rule behind the calls is not given here.

What was measured:
[1] = Antiproliferative activity against mouse HT22 cells at 10 uM after 72 hrs by MTT assay; type: cell-based; conditions: ht-22, 72 h
Procedure, shortened: (§1)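 Proliferation was measured by MTT after 72 h exposure to compound (range 0.1-30 μM, with the 10 μM point reported). Results are expressed as percent of control cells, as the mean of two independent experiments.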

C6 [2] = experiment: Antiproliferative activity against rat C6 cells at 10 uM after 72 hrs by MTT assay; type: functional; procedure, shortened: as §1
[3] = Antiproliferative activity against mouse HT22 cells after 72 hrs by MTT assay; type: cell-based; conditions: HT-22, 72 h
Procedure, shortened: (§2)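 Cells were incubated 72 h with compound at 0.1-30 μM, and proliferation was measured by MTT. IC50 is the concentration giving 50% inhibition of proliferation, reported as the mean of two independent experiments.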

SH-SY5Y [4] = experiment: Antiproliferative activity against human SH-SY5Y cells after 72 hrs by MTT assay; type: functional, cell-based; procedure, shortened: as §2
HaCaT [5] = experiment: Antiproliferative activity against human HaCaT cells at 10 uM after 72 hrs by MTT assay; type: cell-based; procedure, shortened: as §1
SH-SY5Y [6] = experiment: Antiproliferative activity against human SH-SY5Y cells at 10 uM after 72 hrs by MTT assay; type: functional; procedure, shortened: as §1
Bos taurus = organism: Bos taurus; experiment: Antioxidant activity in bovine heart mitochondria assessed as reduction of antimycin A-induced ROS production at 10 uM by fluorescence plate reader analysis; type: functional
Procedure, shortened: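 Submitochondrial particles were given NADH as substrate, and ROS production was induced with 2 μM antimycin A. Compounds were tested at 10 μM, with 1.8 μM mucidin as negative control. ROS were detected with the fluorogenic probe DCFDA.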

Caco-2 [7] = experiment: Antiproliferative activity against human Caco-2 cells at 10 uM after 72 hrs by MTT assay; type: functional; procedure, shortened: as §1
Caco-2 [8] = experiment: Antiproliferative activity against human Caco-2 cells after 72 hrs by MTT assay; type: functional, cell-based; conditions: Caco-2, 72 h; procedure, shortened: as §2
C6 [9] = experiment: Antiproliferative activity against rat C6 cells after 72 hrs by MTT assay; type: functional, cell-based; conditions: C6, 72 h; procedure, shortened: as §2
[10] = Antioxidant activity in human fibroblasts assessed as reduction of tert-butyl hydroperoxide-induced ROS production at 10 uM treated 24 hrs before tert-butyl hydroperoxide challenge measured after 30 mins by fluorescence plate reader analysis; type: functional, Fibroblast; design: scale not given: the % may be the effect or the level left
HaCaT [11] = experiment: Antiproliferative activity against human HaCaT cells after 72 hrs by MTT assay; type: cell-based; procedure, shortened: as §2
[12] = molecular target: T1, Heme oxygenase 1 (Bos taurus) (UniProt Q5E9F2); experiment: Activation of heme oxygenase-1 in BAEC at 10 uM after 6 hrs
T1 sequence (whole entry): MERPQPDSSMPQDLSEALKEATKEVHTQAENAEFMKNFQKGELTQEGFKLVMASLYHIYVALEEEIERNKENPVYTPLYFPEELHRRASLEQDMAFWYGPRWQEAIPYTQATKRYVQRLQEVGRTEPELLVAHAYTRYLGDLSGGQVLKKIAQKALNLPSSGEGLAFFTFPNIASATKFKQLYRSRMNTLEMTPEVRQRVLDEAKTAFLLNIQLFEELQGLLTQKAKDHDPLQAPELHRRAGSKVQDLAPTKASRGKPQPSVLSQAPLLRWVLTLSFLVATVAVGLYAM
Procedure, shortened: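 HO-1 activity measured in bovine aortic endothelial cells exposed to 10 μM compound for 6 h. Control cells received medium alone. Activity is reported as (pmol bilirubin/mg protein)/h, averaged over three independent experiments.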

T67 = experiment: Antiproliferative activity against human T67 cells at 10 uM after 72 hrs by MTT assay; type: functional, cell-based
[13] = Cellular uptake in human T67 cells at 10 uM after 30 mins by fluorescence microscopic analysis; type: ADME, cell-based; conditions: t67, 0.5 h
Procedure, shortened: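 T67 glioma cells were pretreated with 10 μM fluorescent probe plus 1 mg/mL oligomycin. Images were taken by inverted fluorescence microscopy after 30 min of incubation, with or without 20 μM CCCP uncoupler to test dependence on mitochondrial potential.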

[14] = Cellular uptake in human T67 cells at 10 uM after 30 mins by fluorescence microscopic analysis in presence of mitochondrial uncoupler carbonyl cyanide m-chlorophenyl-hydrazone; type: ADME, cell-based; conditions: t67, 0.5 h
Procedure, shortened: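 T67 glioma cells were pretreated with 10 μM of the fluorescent test compound plus 1 mg/mL oligomycin, an ATP-synthase inhibitor, with 20 μM CCCP uncoupler added. Images were taken by inverted fluorescence microscopy after 30 min of incubation.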

Row | Compound | Activity [1] | Activity (C6 [2]) | IC50 [3] | IC50 (SH-SY5Y [4]) | Activity (HaCaT [5]) | Activity (SH-SY5Y [6]) | Activity (Bos taurus) | Activity (Caco-2 [7]) | IC50 (Caco-2 [8]) | IC50 (C6 [9]) | Activity [10] | IC50 (HaCaT [11]) | Activity [12] | Activity (T67) | Drug uptake [13] | Drug uptake [14]
1 | COc1cc(/C=C2\CN(C(=O)CCC(=O)NCCCNCCCCNCCCN)C/C(=C\c3ccc(O)c(OC)c3)C2=O)ccc1O | 10% | 40% | 19.8 µM | 14.2 µM | 10% | 40% | Active | 40% | 11.9 µM | 13.9 µM | 45% | 15.6 µM |  |  |  | 
2 | CCCCCC[C@H]1C(=O)O[C@H](C)[C@H](NC(=O)c2cccc(NC=O)c2O)C(=O)O[C@@H](C)[C@@H]1OC(=O)CC(C)C |  |  |  |  |  |  | inactive |  |  |  |  |  |  |  |  | 
3 | COc1cc(/C=C2\CNC/C(=C\c3ccc(O)c(OC)c3)C2=O)ccc1O |  |  | 3.1 µM | 2.1 µM |  |  | inactive |  | 0.2 µM | 3.9 µM |  | 3 µM | Active | Active |  | 
4 | COc1cc(/C=C/C(=O)CC(=O)/C=C/c2ccc(O)c(OC)c2)ccc1O [CURCUMIN] |  |  | 20.4 µM | 12.8 µM |  |  |  |  | 15 µM | 16.1 µM |  | 21.9 µM |  |  |  | 
5 | CCOc1cc(/C=C2\CN(C(=O)CCC(=O)NCCCNCCCCNCCCN)C/C(=C\c3ccc(O)c(OCC)c3)C2=O)ccc1O |  |  | 18.4 µM | 20.8 µM |  |  | Active |  | 14.4 µM | 14.2 µM | 38% | 15.7 µM |  |  |  | 
6 | COc1cc(/C=C2\CN(C(=O)CCC(=O)N(CCCNCCCCNCCCN)Cc3ccc(-c4nc5ccccc5s4)cc3)C/C(=C\c3ccc(O)c(OC)c3)C2=O)ccc1O |  |  |  |  |  |  |  |  |  |  |  |  |  |  | Active | Not Active
7 | CCOc1cc(/C=C2\CN(C(=O)CCC(=O)NCCCNCCCN)C/C(=C\c3ccc(O)c(OCC)c3)C2=O)ccc1O |  |  | 18.9 µM | 14.6 µM |  |  | Active |  | 16.2 µM | 14.5 µM | 45% | 15.5 µM |  |  |  | 
8 | COc1cc(/C=C2\CN(C(=O)CCC(=O)NCCCNCCCN)C/C(=C\c3ccc(O)c(OC)c3)C2=O)ccc1O |  |  | 24.5 µM | 17.8 µM |  |  | Active |  | 16.5 µM | 19.9 µM | 40% | 17.7 µM |  |  |  | 
